The source of these data is article PMC6714550 (Investigational new drugs, 2018).

Data set [1] is described as follows: Plasma pharmacokinetics, cycle 1. It counts as in vivo, human. In a few lines: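 Patients with advanced GIST took an oral pan-FGFR kinase inhibitor (test compound) once daily at escalating dose levels (25–125 mg), with a second oral tyrosine kinase inhibitor at 400 mg once daily, in 28-day cycles. Blood was sampled at prespecified cycle 1 timepoints. Plasma parent drug, partner drug and its active metabolite were measured by validated LC-MS/MS.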

For data set [2], the system named is patients with imatinib refractory advanced GIST. Kind of data set: Safety and tolerability, DLT and MTD. As to conditions: schedule A, in combination with 400mg of imatinib.
Another data set concerns advanced GIST. As to conditions: cited from earlier work.
Setting [3] is: dose level −1 (BGJ398 50mg qd, imatinib 400mg qd), day 1, n=1.
Setting [4] is: second and third line options in GIST.

Where two headings read alike, the source gives them in different places.

Regarding `CCN1CCN(c2ccc(Nc3cc(N(C)C(=O)Nc4c(Cl)c(OC)cc(OC)c4Cl)ncn3)cc2)CC1` [BGJ398], the “AUC (0–24h)” value in data set [1] (dose level 1 (BGJ398 75mg qd, imatinib 400mg qd), day 1, n=9, mean) is given as 487 (32 – 1153) h x ng/mL; in data set [1] (dose level 2 (BGJ398 100mg qd, imatinib 400mg qd), day 1, n=1), 309 h x ng/mL; in data set [1] (setting [3]) it was 25 h x ng/mL. The time to peak (Tmax) (as a rule, the time at which the peak concentration occurs) in data set [1] (setting [3]) was 4 h; in data set [1] (human, plasma, oral), 5 h. Also, in data set [2], the “maximum tolerated dose (dose level −1)” value was 50 mg.

For the molecule `Cc1ccc(NC(=O)c2ccc(CN3CCNCC3)cc2)cc1Nc1nccc(-c2cccnc2)n1` [CGP 74588], the “Concentration of metabolite day 1 24hr” value is on record as 149 (56 – 395) ng/mL in data set [1] (dose level 1 (BGJ398 75mg qd, imatinib 400mg qd), n=9, mean); 1040 ng/mL in data set [1] (dose level 2 (BGJ398 100mg qd, imatinib 400mg qd), n=1); 54 (26 – 84) ng/mL in data set [1] (dose level −1 (BGJ398 50mg qd, imatinib 400mg qd), n=3, mean); 131 (67 – 209) ng/mL in data set [1] (dose level −2 (BGJ398 25mg qd, imatinib 400mg qd), n=3, mean).

In the case of `Cc1ccc(NC(=O)c2ccc(CN3CCN(C)CC3)cc2)cc1Nc1nccc(-c2cccnc2)n1` [imatinib], in the data set on advanced GIST (first-line, advanced GIST), the objective response rate result is on record as “approximately 50%” and the “overall disease control rate” value is 80%. The “median progression free survival” value with advanced GIST (following initiation of imatinib therapy) is reported as 20–24 months. In addition, in the data set on advanced GIST (imatinib re-challenge), the “median PFS” value is on record as 1.8 months and the “median PFS, 95% CI” value is reported as 1.7–3.6 months.

Regarding `CNC(=O)c1cc(Oc2ccc(NC(=O)Nc3ccc(Cl)c(C(F)(F)F)c3)c(F)c2)ccn1` [regorafenib], in the data set with advanced GIST (setting [4]), the “median PFS” value is on record as 4–6 months and the response rate is on record as 4–7%.

In the case of `CCN(CC)CCNC(=O)c1c(C)[nH]c(/C=C2\C(=O)Nc3ccc(F)cc32)c1C` [sunitinib], in the data set with advanced GIST (setting [4]), the “median PFS” value is 4–6 months and the response rate is given as 4–7%.
